Assay results: ChEMBL document CHEMBL1132389, “Novel farnesol and geranylgeraniol analogues: A potential new class of anticancer agents directed against protein prenylation” (J Med Chem, 1999)

Key:
[1] = target: Geranylgeranyl transferase type I (Homo sapiens, UniProt P49354+P53609); test: Inhibition of recombinant Geranylgeranyl transferase type I in scintillation proximity assay; format: protein-complex assay
How it was run: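 Recombinant mammalian GGTase I in scintillation proximity assay with streptavidin beads, using tritiated GGPP and biotin-Aha-TKCVIL peptide as substrates. Run in the same manner as the FTase assay. IC50 and Ki values determined.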

[2] = target: T1, Protein farnesyltransferase (Homo sapiens, UniProt P49354+P49356); test: Inhibition of recombinant farnesyltransferase (mFTase) in scintillation proximity assay; format: protein-complex assay
How it was run: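 Recombinant mammalian FTase in scintillation proximity assay with streptavidin beads. Substrates: tritiated FPP (15–30 Ci/mmol, final 0.12 μM) and biotin-Aha-TKCVIM peptide (final 0.1 μM). IC50 determined. Ki from the same system with varied tritiated FPP concentrations.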

[3] = target: Protein farnesyl/geranylgeranyl transferase (Homo sapiens) (UniProt P49354+P49356+P53609); test: Relative IC50 for farnesyl and geranylgeranyl transferase; format: protein-complex assay
[4] = target: T1, Protein farnesyltransferase; test: Relative Vmax compared to FPP in continuous spectrofluorimetric assay
[5] = test system: C=CC/C(=C\COP(=O)(O)OP(=O)(O)O)CC/C=C(\C)CCC=C(C)C; test: (§1) Km determined in continuous spectrofluorimetric assay; format: protein-complex assay; conditions: Homo sapiens
How it was run: (§2)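 Continuous fluorimetric assay with recombinant mammalian FTase and dansyl-GCVLS peptide. Buffer: Tris-HCl pH 7.0, DTT, MgCl2, ZnCl2, with 0.4% n-dodecyl-β-D-maltoside solution. Premixed 5 min at 30 °C. Isoprenoid diphosphate at final 0.10 to 5 μM. Reaction started with enzyme. Fluorescence (ex 350, em 486 nm) read for 300 s at 30 °C. Linear rate converted to μM/s using a separately measured enhancement factor for each substrate. Km derived from the rates.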

[6] = test system: C=C/C(=C\COP(=O)(O)OP(=O)(O)O)CC/C=C(\C)CCC=C(C)C; test: as §1; format: protein-complex assay; conditions: Homo sapiens; how it was run: as §2
[7] = test system: NIH3T3; test: Inhibition of anchorage independent growth of H-Ras(61L)CVLL-transformed NIH3T3 fibroblasts in soft agar; format: functional, cell-based; conditions: Mus musculus
How it was run: (§3)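 NIH3T3 fibroblasts transfected with H-Ras(61L) (H-Ras-F) or H-Ras(61L)CVLL (H-Ras-GG), kept in DMEM with 10% calf serum and 1% antibiotic/antimycotic at 37 °C, 10% CO2. Two-layer soft agar (0.6% bottom, 0.3% top). Cells seeded in the top layer with compound in ethanol over a concentration range, added only at seeding. Grown 2 weeks at 37 °C. Colonies stained with p-iodonitrotetrazolium violet 24 h before image-analysis count. IC50 reported.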

[8] = test system: NIH3T3; test: Inhibition of anchorage independent growth of H-Ras(61L)-transformed NIH3T3 fibroblasts in soft agar; format: functional, cell-based; conditions: Mus musculus; how it was run: as §3

Row | Compound | IC50 [1] [µM] | IC50 [2] [nM] | Ratio [3] | IC50 [7] [µM] | IC50 [8] [µM] | further results
1 | CC(C)=CCC/C(C)=C/CC/C(=C/COP(=O)(O)OP(=O)(O)O)c1ccccc1 | > 100 | 299 | > 340 | – | – | –
2 | C=C/C(=C\COP(=O)(O)OP(=O)(O)O)CC/C=C(\C)CC/C=C(\C)CCC=C(C)C | 3.05 | 715 | 4.3 | – | – | –
3 | C=C/C(=C\COP(=O)(O)OP(=O)(O)O)CC/C=C(\C)CCC=C(C)C | 100 | 173 | 600 | – | – | Krel [4]: 0.524
4 | C=CC/C(=C\COP(=O)(O)OP(=O)(O)O)CC/C=C(\C)CC/C=C(\C)CCC=C(C)C | – | 453 | 7.5 | – | – | –
5 | C=CC/C(=C\COP(=O)(O)OP(=O)(O)O)CC/C=C(\C)CCC=C(C)C | > 100 | 189 | > 530 | – | – | Krel [4]: 0.0711
6 | Protein farnesyltransferase (Homo sapiens) (from UniProt P49354+P49356) | – | – | – | – | – | Km [5]: 0.703 µM; Km [6]: 0.156 µM
7 | CC(C)=CCC/C(C)=C/CC/C(=C/CO)c1ccccc1 | – | – | – | > 25 | > 25 | –
8 | CC/C(=C\CO)CC/C=C(\C)CCC=C(C)C | – | – | – | > 25 | > 25 | –
9 | C=C/C(=C\CO)CC/C=C(\C)CCC=C(C)C | – | – | – | 14.1 | 10.9 | –
10 | C=CC/C(=C\CO)CC/C=C(\C)CC/C=C(\C)CCC=C(C)C | – | – | – | 4.6 | > 25 | –
11 | C=C/C(=C\CO)CC/C=C(\C)CC/C=C(\C)CCC=C(C)C | – | – | – | 13.9 | 18 | –
12 | CC(C)=CCC/C(C)=C/CC/C(=C/COP(=O)(O)OP(=O)(O)O)C(C)(C)C | 50 | 31 | 1600 | – | – | –
13 | C=CC/C(=C\CO)CC/C=C(\C)CCC=C(C)C | – | – | – | > 25 | 10.2 | –
14 | CC/C(=C\COP(=O)(O)OP(=O)(O)O)CC/C=C(\C)CCC=C(C)C | > 100 | 215 | > 460 | – | – | –
